For experiment [1], the system named is KB. The experiment in a line: Cytotoxicity against human KB cells assessed as growth inhibition after 72 hrs by MTT assay. The experiment is classed as functional, cell-based. For orientation: Tetrazolium assays rely on reduction of a dye to a coloured formazan, in cell work by metabolically active cells.
Experiment [2] can be described thus: Cytotoxicity against human KBv200 cells assessed as growth inhibition after 72 hrs by MTT assay. The experiment is classed as functional, cell-based. The note with it: KBv200, 72 h.
Experiment [3] is filed under the species Homo sapiens. In words: Inhibition of P-gp in human KBv200 cells assessed as increase in intracellular rhodamine123 accumulation by measuring fluorescence activity ratio at 10 uM incubated for 4 hrs followed by rhodamine123 addition measured after 1 hr by flow cytometry. The format is cell-based. The method, boiled down: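 KBv200 cells were plated at 1.5 × 10^5/mL and left overnight. Compounds were added at 10 μM in DMSO, with verapamil as reference, for 4 h at 37 °C, 5% CO2. Rho123 at 10 μM was then added for 1 h. Cells were washed twice, resuspended in ice-cold PBS and analysed by flow cytometry. FAR = (F treated − F DMSO control)/(F untreated − F DMSO control).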

The species entered for experiment [4] is Homo sapiens. The experiment in a line: Inhibition of P-gp in human KBv200 cells assessed as potentiation of navelbine-induced cytotoxicity by measuring reduction in navelbine IC50 at 10 uM after 72 hrs by MTT assay relative to control. The format is cell-based. The method, boiled down: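 KBv200 cells were seeded at 2500 cells/well for 12 h. Navelbine was added at 0.003–30 μM (0.003, 0.01, 0.03, 0.1, 0.3, 1, 3, 10, 30), alone or with modulator at 1, 3 or 10 μM, or with verapamil at 10 μM. Incubation was 72 h, followed by MTT read at A570. Navelbine IC50 came from percent growth inhibition. Reversal fold = IC50 of navelbine alone / IC50 of the combination.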

Each structure is given as a SMILES string.

As a reminder, the IC50 is the concentration needed to halve the response being measured. For `CC1(C)CC[C@]2(C)CC(=O)[C@]3(C)C4=C(CC[C@@]3(C)[C@@H]2C1)[C@@]1(C)CC[C@H](O)C(C)(C)[C@@H]1CC4=O`, the IC50 in experiment [1] stood at 10.3 µM; in experiment [2], 12 µM. The Ratio in experiment [3] is 0.95.

For the compound `CC(=O)/C=C/C[C@@H](C)[C@@H]1CC[C@]2(C)C3=C(CC[C@@]12C)[C@@]1(C)CC[C@H](O)C(C)(C)[C@@H]1CC3=O`, the IC50 in experiment [1] is 21.6 µM; in experiment [2], 22.9 µM. The Ratio in experiment [3] was 1.3.

In the case of `COc1ccc(CCN(C)CCCC(C#N)(c2ccc(OC)c(OC)c2)C(C)C)cc1OC` (stereo not drawn), in experiment [3], the Ratio is 2.25. Also, the fold change (FC) in experiment [4] came to 259.

On to `C[C@H]1CC2=C([C@H]1O)[C@@H](O)[C@]1(C)CC[C@H]3[C@@H]([C@@H](OC(=O)c4ccccc4)[C@]1(C)C2=O)C3(C)C`, for which the half-maximal inhibitory concentration (IC50) in experiment [1] was found to be 13.5 µM; in experiment [2] it was 16.1 µM. The Ratio in experiment [3] came to 1.79.

With `C[C@H]1C[C@]2(O)C(=O)[C@@]3(C)[C@H](OC(=O)c4ccccc4)[C@@H]4[C@H](CC[C@@]3(C)[C@H](O)[C@H]2[C@H]1O)C4(C)C`, the values for the concentration for half-maximal inhibition (IC50) in experiment [1] and in experiment [2] were 26.6 µM and 29 µM, respectively. Further, the Ratio in experiment [3] turned out to be 0.97.

For the compound `CC(=O)CC/C(=C/C1=C(C)CCC1=O)C(C)C` [LITSEACHROMOLAEVANE B], the IC50 in experiment [1] and in experiment [2] was greater than 30 µM in each case. The Ratio in experiment [3] amounted to 0.4.

Take `C[C@H]1C[C@]2(OC(=O)/C=C/c3ccccc3)C(=O)/C(CO)=C/[C@@H]3[C@H](CC[C@@]4(C)O[C@H]4[C@H]2[C@H]1O)C3(C)C`: the IC50 in experiment [1] and in experiment [2] was greater than 30 µM in each case. Besides, the Ratio in experiment [3] was found to be 0.35.

As to `CC1=C2C=C3CC[C@@H]4C(C)(C)[C@@H](O)CC[C@@]4(C)[C@@H]3C[C@H]2OC1=O` [HELIOSCOPINOLIDE B], the IC50 was 20.8 µM in experiment [1] and greater than 30 µM in experiment [2]. Further, the Ratio in experiment [3] was found to be 0.49.

For the compound `C/C1=C\[C@@H]2[C@H](CC[C@@]3(C)O[C@@H]3[C@H]3[C@@H](O)[C@@H](C)C[C@]3(OC(=O)c3ccccc3)C1=O)C2(C)C` [LATILAGASCENE F], the IC50 in experiment [1] and in experiment [2] was greater than 30 µM throughout. In addition, in experiment [3], the Ratio is 1.3.

Take `C=C1CC[C@H]2[C@@H]([C@@H]3[C@@H]1C1=C(C[C@H](C)C1=O)[C@@H](O)[C@@]3(C)O)C2(C)C`: the IC50 in experiment [1] and in experiment [2] was greater than 30 µM in each case. Further, the Ratio in experiment [3] was 0.76.

Consider `C/C1=C\[C@@H]2[C@H](C[C@@H](O)[C@@]3(C)O[C@@H]3[C@H]3[C@@H](OC(=O)c4ccccc4)[C@@H](C)C[C@]3(O)C1=O)C2(C)C`, for which the half-maximal inhibitory concentration (IC50) in experiment [1] and in experiment [2] was greater than 30 µM each time. The Ratio in experiment [3] was found to be 0.44.

As to `CC(=O)N[C@@H]1[C@@H]2[C@H](CC[C@@]3(C)[C@H](O)[C@H]4[C@@H](OC(=O)/C=C/c5ccccc5)[C@@H](C)C[C@]4(O)C(=O)[C@@]13C)C2(C)C`, the 50% inhibitory concentration (IC50) in experiment [1] and in experiment [2] was greater than 30 µM in each case. In addition, the Ratio in experiment [3] was determined as 1.51.

For `CC(=O)[C@@H]1CC[C@]2(C)C3=C(CC[C@@]12C)[C@@]1(C)CC[C@H](O)C(C)(C)[C@@H]1CC3=O`, the IC50 in experiment [1] and in experiment [2] was greater than 30 µM throughout. For the same compound, the Ratio in experiment [3] is 0.98.

Consider `C[C@H]1C[C@]2(OC(=O)/C=C/c3ccccc3)C(=O)[C@@]3(C)[C@@H]4[C@@H](O)C(C)(C)[C@H]4CC[C@@]3(C)[C@H](O)[C@H]2[C@H]1O`, for which the IC50 in experiment [1] turned out to be 10.9 µM; in experiment [2] it was 10.6 µM. Also, the Ratio in experiment [3] was found to be 1.47.

On to `C/C1=C\[C@@H]2[C@H](C[C@@H](O)/C(C)=C/[C@H]3[C@@H](OC(=O)c4ccccc4)[C@@H](C)C[C@]3(O)C1=O)C2(C)C`, for which the IC50 is 21.4 µM in experiment [1] and 20.6 µM in experiment [2]. Further, the Ratio in experiment [3] came out at 0.43.

For `C/C1=C\[C@@H]2[C@H](CC[C@@]3(C)O[C@@H]3[C@H]3[C@@H](O)[C@@H](C)C[C@]3(OC(=O)/C=C/c3ccccc3)C1=O)C2(C)C` [JOLKINOL B], the half-maximal inhibitory concentration (IC50) in experiment [1] came to 19.8 µM; in experiment [2], 18.2 µM. In addition, in experiment [3], the Ratio stood at 3.61.

For `C/C1=C/C[C@H]2[C@@H](/C=C(\C)C(=O)[C@@]3(OC(=O)c4ccccc4)C[C@H](C)[C@H](O)[C@@H]3[C@H]1O)C2(C)C`, the IC50 is 27.2 µM in experiment [1] and greater than 30 µM in experiment [2]. In addition, the Ratio in experiment [3] was determined as 1.13.

Turning to `CC(=O)O[C@H]1C(=O)[C@@]2(C)[C@H]([C@H](OC(=O)c3ccccc3)[C@]3(O)C[C@H](OC(=O)[C@H](O)[C@@H](NC(=O)c4ccccc4)c4ccccc4)C(C)=C1C3(C)C)[C@]1(OC(C)=O)CO[C@@H]1C[C@@H]2O` [PACLITAXEL], the results for the IC50 in experiment [1] and in experiment [2] were 0.0036 µM and 2.12 µM, respectively.

Consider `C[C@@H]1C[C@]2(O)C(=O)[C@@]3(C)[C@H](OC(=O)c4ccccc4)[C@@H]4[C@H](CC[C@@]3(C)[C@H](O)[C@H]2[C@H]1O)C4(C)C`, for which the 50% inhibitory concentration (IC50) in experiment [1] was greater than 30 µM; in experiment [2], 29.2 µM. The Ratio in experiment [3] turned out to be 0.94.

Regarding `CC(=O)O[C@]12C[C@H](C)[C@H](O)[C@@H]1[C@@H](O)/C(C)=C/C[C@H]1[C@@H](/C=C(\C)C2=O)C1(C)C`, the 50% inhibitory concentration (IC50) in experiment [1] and in experiment [2] was greater than 30 µM throughout. The Ratio in experiment [3] is 1.27.

As for `C[C@H]1C[C@]2(OC(=O)c3ccccc3)C(=O)[C@@]3(C)[C@@H]4[C@@H](O)C(C)(C)[C@H]4CC[C@@]3(C)[C@H](O)[C@H]2[C@H]1O`, the IC50 in experiment [1] is 20.1 µM; in experiment [2], greater than 30 µM. Moreover, the Ratio in experiment [3] is 0.63.

`C[C@H](/C=C/C=O)[C@@H]1CC[C@]2(C)C3=C(CC[C@@]12C)[C@@]1(C)CC[C@H](O)C(C)(C)[C@@H]1CC3=O`: the IC50 in experiment [1] and in experiment [2] was greater than 30 µM throughout. The Ratio in experiment [3] turned out to be 1.25.

Regarding `CC1=C2C=C3CC[C@@H]4C(C)(C)C(=O)CC[C@@]4(C)[C@@H]3C[C@H]2OC1=O` [HELIOSCOPINOLIDE E], the IC50 was 22.4 µM in experiment [1] and greater than 30 µM in experiment [2]. In addition, the Ratio in experiment [3] stood at 0.45.

With `C=C1CC[C@H]2[C@@H](/C=C(\C)C(=O)[C@@]3(OC(C)=O)C[C@H](C)[C@H](O)[C@@H]3[C@H]1O)C2(C)C`, the half-maximal inhibitory concentration (IC50) in experiment [1] and in experiment [2] was greater than 30 µM in each case. Further, in experiment [3], the Ratio was found to be 0.7.

For `CC(=O)O[C@]12C[C@H](C)[C@H](O)[C@@H]1/C=C(\C)CC[C@H]1[C@@H](/C=C(\C)C2=O)C1(C)C` [JOLKINOL D], the results for the IC50 in experiment [1] and in experiment [2] were 25.9 µM and 19.9 µM, respectively. Besides, in experiment [3], the Ratio was 0.66.

Values taken from ChEMBL document CHEMBL4190209, “Terpenoids from Euphorbia soongarica and Their Multidrug Resistance Reversal Activity” (J Nat Prod, 2017).
